Assay outcomes from PubChem BioAssay.
A selection: hits, their analogues and other compounds. The true share with any hit is near 3.2%.
rCAG binder = binds r(CAG) RNA repeats. r(CAG) RNA repeat, TO-PRO-1 dye displacement fluorescence. inhibition, % at 3 µM. 370,000 compounds, 1.3% hits;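 active = inhibition above the plate cutoff, the mean of all test compounds on that plate plus 3 SD, cut at about 35% in these data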;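 also: higher means more dye released from RNA so lower well fluorescence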
HTRA1 inhibitor = HTRA1 (human) protease inhibition; recombinant HTRA1, FP-rhodamine activity-based probe, fluorescence polarization; 340,000 compounds, 0.5% hits; inhibition, % at 5.96 µM; Q92743; AID 504803; in the data active = inhibition above about 36%
ABHD4 inh = inhibitors of mouse ABHD4. 370,000 compounds, 0.54% hits. Q8VD66. inhibition, % at 8.92 µM. purified mABHD4, FP-Rh probe fluorescence polarization;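 active = inhibition exceeding the mean over every tested compound plus 3 SD, cut at about 30% in these data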
Target sequence (Q8VD66 whole entry, looked up): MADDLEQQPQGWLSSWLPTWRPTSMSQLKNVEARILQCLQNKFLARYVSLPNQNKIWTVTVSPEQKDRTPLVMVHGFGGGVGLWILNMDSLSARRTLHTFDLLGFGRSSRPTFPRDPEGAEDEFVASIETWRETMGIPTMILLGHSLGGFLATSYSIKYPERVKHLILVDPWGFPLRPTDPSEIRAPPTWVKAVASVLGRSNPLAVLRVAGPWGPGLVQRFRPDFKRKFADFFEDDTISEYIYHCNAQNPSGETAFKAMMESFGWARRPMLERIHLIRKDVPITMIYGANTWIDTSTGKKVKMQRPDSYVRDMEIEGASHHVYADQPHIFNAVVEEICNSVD
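System: mouse ABHD4 enzyme, wild type / Medium: HEPES pH 7.0, NaCl, Pluronic buffer / Reagent: FP-Rh activity-based fluorescent probe / Control set: S159A mutant high control, sample median low control / Detection: fluorescence polarization with parallel and perpendicular emission, 525/598 nm / Schedule: 45 min + 60 min at 25 °C / Compound dosing: 8.92 µM, single dose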
PRMT1 inh = PRMT1 (human) inhibition, primary screen; recombinant PRMT1, activity-based probe fluorescence polarization; inhibition, % at 2.79 µM; AID 652257; Q99873; 370,000 compounds, 1.3% hits;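 active = inhibition above about 21% made by adding two undisclosed values, limit read from the data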
LEDGF integ inh = blocks HIV-1 LEDGF/p75-dependent DNA integration; 370,000 compounds, 0.64% hits; AID 743269; inhibition, % at 3.7 µM; TR-FRET IN-LEDGF/p75 DNA integration, Eu/Cy5;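 active = inhibition above the screen-wide mean plus 3 SD, cut at about 13% in these data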;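 also: signal is the Cy5 over europium emission ratio at 671 and 618 nm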
DAGLB inhibitor = diacylglycerol lipase beta (human) inhibition; HEK293T DAGLB membrane lysate, EnzChek fluorogenic substrate; 340,000 compounds, 0.059% hits; inhibition, % at 5.17 µM; Q8NCG7; in the data active = inhibition above about 34%
IN multimer act = HIV-1 integrase multimerization activation, counter-screen. shares compounds with LEDGF integ inh. TR-FRET HIV-1 integrase multimerization, biochemical. activation, % at 7.7 µM. 2,000 compounds, 17% hits. AID 1053131; in the data active = activation above about 8.9%
TRFRET interf = optically interferes with TR-FRET readout in LEDGF counter-screen. 2,000 tested, under 10 active. TR-FRET optical interference counterscreen, HIV-1 IN multimerization. inhibition, % at 7.7 µM. AID 1053135. shares compounds with LEDGF integ inh;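 active = inhibition above the mean over all tested compounds plus 3 SD, which no compound reached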
IN-LEDGF confirm = LEDGF/p75-dependent HIV-1 integration inhibition, confirmation. inhibition, % at 3.7 µM. shares compounds with LEDGF integ inh. 2,000 compounds, 36% hits. TR-FRET LEDGF/p75-dependent HIV-1 integration, biochemical. AID 1053136; in the data active = inhibition above about 14%
Large screens that a line does not name were inactive (follow-up assays come after a bar, where shown).

Oc1c(C=C2N=c3ccccc3=N2)sc(=S)n1-c1ccc2ccccc2c1	none
FC(F)(F)c1cccc(OCCOCCn2cncn2)c1	LEDGF integ inh 20.7 | IN multimer act inactive | TRFRET interf inactive | IN-LEDGF confirm inactive
COc1ccc(C(=O)Oc2c(CN3CCOCC3)cc(Cl)c3cccnc23)cc1OC	none (no result: HTRA1 inhibitor, DAGLB inhibitor)
COc1cccc(-n2c(SCC(=O)NCCc3ccccc3)nnc2-c2ccoc2C)c1	LEDGF integ inh 14.0 | IN multimer act inactive | TRFRET interf inactive | IN-LEDGF confirm inactive
Cc1c(CCC(=O)NCCC(=O)O)c(=O)oc2cc3occ(-c4ccccc4)c3cc12	none
CCC[C@@H](CN1CCC[C@H]1CN1C(N)=NC[C@@H]1Cc1ccccc1)N1C[C@@H](Cc2ccccc2)N(CCCC2CCCC2)C1=N	none (no result: rCAG binder, ABHD4 inh, PRMT1 inh, LEDGF integ inh)
O=C1[C@H]2CC3CCC2(O3)[C@@H]2OCCCN12 (some centres not stated)	none
CCCOc1ccc(C(=O)NNC(=O)CCNC(=O)c2ccccc2Cl)cc1OC	none
CN1CCN(c2nc(-c3ccccn3)nc3ccccc23)CC1	none
O=C1C(O)=C(O)C(=O)c2ccccc21	LEDGF integ inh 16.4 | IN multimer act inactive | TRFRET interf inactive | IN-LEDGF confirm 40.9
COc1ccc(C(=O)OCCN2CCN(C3CN(Cc4cn(Cc5ccccc5Cl)nn4)S(=O)(=O)C3)CC2)cc1OC (configuration not stated)	none (no result: HTRA1 inhibitor, DAGLB inhibitor)
COc1ccc(N)c2c1OCCC2=O	LEDGF integ inh 19.2 | IN multimer act inactive | TRFRET interf inactive | IN-LEDGF confirm inactive
Cc1cc2nc3n(c2cc1C)CC1CC(C(=O)NCc2ccco2)N(C)C31 (configuration not stated)	LEDGF integ inh 27 | IN multimer act inactive | TRFRET interf inactive | IN-LEDGF confirm inactive
CN(C)CCNC(=O)c1cccc(-c2cccc3nncn23)c1	LEDGF integ inh 55.0 (no result: HTRA1 inhibitor, DAGLB inhibitor) | IN multimer act inactive | TRFRET interf inactive | IN-LEDGF confirm inactive
Cc1cc(-c2csc(N)n2)c(C)n1Cc1ccco1	LEDGF integ inh 24.1 | IN multimer act 16.9 | TRFRET interf inactive | IN-LEDGF confirm 80.2
CN1C(C(=O)NCc2cccc(C(F)(F)F)c2)CC2Cn3c(nc4ccccc43)C21 (configuration not stated)	LEDGF integ inh 15 | IN multimer act inactive | TRFRET interf inactive | IN-LEDGF confirm inactive
Cc1nc2ccccc2nc1OCC(=O)Nc1ccc2ccccc2c1	none
CCOc1ccc(N2C(=O)CC(N3CCN(C(=O)c4ccco4)CC3)C2=O)cc1 (configuration not stated)	none
O=[N+]([O-])c1ccc(O)c2ncccc12	none
COc1cccc(NC(=O)Nc2nnc(Cc3ccc(F)cc3)s2)c1	none
CCN1C[C@@H]2[C@@H]3C(=O)N(C)C(=O)[C@@H]3[C@](CC)(C(=O)OC)N2C1=NCc1ccccc1	LEDGF integ inh 65 | IN multimer act inactive | TRFRET interf inactive | IN-LEDGF confirm inactive
Cc1ccc(OCC(=O)Nc2ccc(F)cc2)cc1C	LEDGF integ inh 20 | IN multimer act inactive | TRFRET interf inactive | IN-LEDGF confirm inactive
O=C(CS(=O)(=O)Cc1ccccc1)Nc1ccc(Cl)cn1	LEDGF integ inh 87.6 | IN multimer act inactive | TRFRET interf inactive | IN-LEDGF confirm inactive
CN=C(Nc1ccc2c(c1)OCO2)SC1CC(=O)N(c2ccccc2)C1=O (configuration not stated)	none
O=C(O)c1ccccc1NS(=O)(=O)c1ccc2c(c1)OCCO2	none
CN(C)C(=S)Nc1nc2ccccc2s1	LEDGF integ inh 17.4 | IN multimer act inactive | TRFRET interf inactive | IN-LEDGF confirm inactive
C=CCn1c(SCC(=O)c2ccc(O)c(O)c2)nnc1-c1cccnc1	LEDGF integ inh 16.0 | IN multimer act 45.4 | TRFRET interf inactive | IN-LEDGF confirm 59.9
Cc1ccc2nc(C)cc(N/N=C/c3ccccc3O)c2c1	none
CC(C)N(C(=O)Nc1ccc2nsnc2c1)C(C)C	PRMT1 inh 25, LEDGF integ inh 51 (no result: HTRA1 inhibitor, DAGLB inhibitor) | IN multimer act inactive | TRFRET interf inactive | IN-LEDGF confirm 75
O=C(/C=C/c1ccco1)NC(=S)Nc1ccc(C(=O)O)cc1	PRMT1 inh 24, LEDGF integ inh 63 | IN multimer act 37 | TRFRET interf inactive | IN-LEDGF confirm 53
Cc1ccc(C(=O)Nc2nc(-c3ccccn3)cs2)o1	none
O=[N+]([O-])c1ccc(/C=[N+](\[O-])[C@@H]2CCCC[C@@H]2/[N+]([O-])=C/c2ccc([N+](=O)[O-])o2)o1	LEDGF integ inh 19 | IN multimer act inactive | TRFRET interf inactive | IN-LEDGF confirm 34
COc1ccc([C@@H]2CC=C(C(=O)O)[C@H](c3ccc(F)cc3)N2S(=O)(=O)c2ccc(C)cc2)cc1OC	none
COc1cccc(Nc2nc(C(N)CC(C)C)cs2)n1 (configuration not stated)	LEDGF integ inh 14 (no result: HTRA1 inhibitor, DAGLB inhibitor) | IN multimer act inactive | TRFRET interf inactive | IN-LEDGF confirm inactive
COCCn1nnnc1C(c1ccccc1OC)N1CCc2ccccc2C1 (configuration not stated)	LEDGF integ inh 32.6 | IN multimer act inactive | TRFRET interf inactive | IN-LEDGF confirm inactive
C[C@]12c3[nH]c4cc(-c5ccco5)ccc4c3CCN1C(=O)[C@@H](CC(=O)NCCc1ccccn1)C[C@@H]2C(=O)N1CCOCC1	none
CC1(C)Cc2c(ccc3ccccc23)C2=C(C(=O)N3CCCC3)C(=O)C(=O)N21	none
CN(C)S(=O)(=O)c1cccc(NC(=O)COC(=O)/C=C/c2ccco2)c1	none
O=C(N/N=C\c1c(O)ccc2ccccc12)c1ccc(O)cc1	none
CC(=O)Nc1ccc(-c2ccnc3c2CC(C(=O)Nc2cccc(N(C)C)c2)O3)cc1 (configuration not stated)	LEDGF integ inh 24.2 (no result: HTRA1 inhibitor, DAGLB inhibitor) | IN multimer act inactive | TRFRET interf inactive | IN-LEDGF confirm inactive
C=CCN=C1S/C(=C\c2ccc(Cl)cc2)C(=O)N1CC=C	none (no result: HTRA1 inhibitor, DAGLB inhibitor)
